The values below come from ChEMBL document CHEMBL1131077, “3,5-Dihydro-4H-2,3-benzodiazepine-4-thiones: a new class of AMPA receptor antagonists” (J Med Chem, 1998).

Structures are written as SMILES.

Data set [1] in a line: Relative lipophilicity. It counts as physicochemical. As to conditions: TLC, acetone/water 2:1 mobile phase. The gist of the method:
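Reversed-phase TLC on plates pre-dried 1 h at 105 °C, developed in acetone/water 2:1 (v/v); 1 µL of 3 mg/mL CHCl3 solution spotted. Rf averaged over five runs with varied spot positions; Rm = log[(1/Rf) − 1].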

For data set [2], the species on record is Mus musculus. Description: (§1) Dose which induced 50% of mice to fall from the rotarod. It counts as functional. The gist of the method:
(§2)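 Male Swiss mice (20–26 g, 48–54 days old), groups of 10, pretrained on a 3 cm rotarod at 8 rpm; tested 30 min after ip dosing. Failure meant falling within 2 min. TD50 by Litchfield–Wilcoxon, at least 32 animals.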
(The rotarod test checks motor coordination on a turning rod.)

For data set [3], the species on record is Mus musculus. Description: Anticonvulsant activity against audiogenic seizures in DBA/2 mice (value required to prevent clonic phases of seizures). It counts as functional. A digest of the protocol: (§3)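 DBA/2 mice (8–12 g, 22–25 days old, either sex), groups of 10, given drug or vehicle ip (50% DMSO/50% saline, 0.1 mL/10 g) 30 min before auditory stimulation; latency and incidence of seizure phases scored. ED50 per phase by Litchfield–Wilcoxon, at least 32 animals per value.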

The species named for data set [4] is Mus musculus. Description: Anticonvulsant activity against clonic phase of the audiogenic seizures after pretreatment with aniracetam in DBA/2 mice. In kind it is functional. The gist of the method: (§4)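 DBA/2 mice (8–12 g, 22–25 days old, either sex) pretreated with aniracetam, then given the benzodiazepine ip in 50% DMSO/50% saline; sound stimulation 30 min after dosing, with clonic or tonic phase scored. ED50 by Litchfield–Wilcoxon (at least 32 animals), compared with benzodiazepine alone.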

For data set [5], the species on record is Mus musculus. Description: Anticonvulsant activity against audiogenic seizures in DBA/2 mice (value required to prevent tonic phases of seizures). In kind it is functional. A digest of the protocol: as §3
Data set [6] in a line: Therapeutic index (TD50/ED50) from the clonic phase of the audiogenic seizures. The gist of the method: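 Ratio of rotarod TD50 (Swiss mice, 30 min after ip dosing) to ED50 for clonic phase of audiogenic seizures in DBA/2 mice (30 min after ip dosing). Both values from Litchfield–Wilcoxon fits, in µmol/kg.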
The species entered for data set [7] is Mus musculus. Briefly: Anticonvulsant activity against pentylenetetrazole (PTZ)-induced seizures in swiss mice. It counts as functional. A digest of the protocol:
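Male Swiss mice (20–26 g, 42–48 days old) dosed ip in 50% DMSO/saline 45 min before PTZ 85 mg/kg sc (CD97); watched 30 min. Protection meant no clonic spasm lasting at least 5 s. ED50 by Litchfield–Wilcoxon.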

Data set [8] relates to Mus musculus. Description: Anticonvulsant activity against clonic seizures induced by icv injection of AMPA in DBA/2 mice. In kind it is functional. Conditions: central.
The species named for data set [9] is Mus musculus. Description: Anticonvulsant activity against clonic phase of the audiogenic seizures after concomitant with flumazenil at 8.24 umol dose in DBA/2 mice. In kind it is functional. The gist of the method:
(§5)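 DBA/2 mice (8–12 g, 22–25 days old, either sex) given test drug ip in 50% DMSO/50% saline together with flumazenil at the stated dose, then auditory stimulation 30 min after dosing; clonic or tonic phase scored in groups of 10. ED50 by Litchfield–Wilcoxon, at least 32 animals per value.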

The test system of data set [10] is Mus musculus. Description: Anticonvulsant activity against tonic seizures induced by icv injection of AMPA in DBA/2 mice. As to conditions: central. It counts as functional.
The species entered for data set [11] is Mus musculus. Description: Anticonvulsant activity against tonic phase of the audiogenic seizures after concomitant with flumazenil at 8.24 umol dose in DBA/2 mice. It counts as functional. The gist of the method:
as §5

The species entered for data set [12] is Mus musculus. Description: Anticonvulsant activity against maximal electroshock (MES) seizures in swiss mice. It counts as functional. A digest of the protocol: (§6)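 Swiss mice dosed ip (50% DMSO/saline) 45 min before ear-clip electroshock (50 mA, 20 ms pulses, 35 Hz, 400 ms). Protection taken as abolition of tonic hindlimb extension. Four to five doses, 8–10 mice each; ED50 by Litchfield–Wilcoxon.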

Data set [13] is filed under the species Mus musculus. Briefly: Anticonvulsant activity against tonic phase of the audiogenic seizures after concomitant with flumazenil at 24.72 umol dose in DBA/2 mice. It counts as functional. The gist of the method: as §5
Data set [14] is filed under the species Mus musculus. Description: Anticonvulsant activity against clonic phase of the audiogenic seizures after concomitant with flumazenil at 24.72 umol dose in DBA/2 mice. In kind it is functional. The gist of the method: as §5
The species named for data set [15] is Mus musculus. Briefly: Anticonvulsant activity against tonic phase of the audiogenic seizures after pretreatment with aniracetam in DBA/2 mice. In kind it is functional. A digest of the protocol: as §4
Data set [16] in a line: as §1. Conditions: mouse, in vivo. In kind it is ADME. The gist of the method: as §2
Data set [17] is filed under the species Mus musculus. Description: Anticonvulsant activity against maximal electroshock (MES ) seizures in swiss mice. In kind it is functional. The gist of the method: as §6

As for `COc1cc2c(cc1OC)C(c1cccc([N+](=O)[O-])c1)=NN=C(S)C2`, the Rm in [1] is recorded as 0.092.
For the compound `COc1cc2c(cc1OC)C(c1ccc(N)cc1)=NN(C)C(=O)C2`, the TD50 (as a rule, the 50% point of the dose-response relation for the toxic effect studied) in data set [2] stood at 159 µmol/kg. This compound showed a Rm in data set [1] of -0.421.
Turning to `COc1cc2c(cc1OC)C(c1ccc([N+](=O)[O-])cc1)=NNC(=O)C2`, in [1], the Rm was -0.113.
Turning to `COc1cc2c(cc1OC)C(c1ccc(Br)cc1)=NNC(=O)C2`, in [2], the TD50 is 226 µmol/kg. For the same compound, the Rm in data set [1] is on record as 0.035.
Consider `COc1cc2c(cc1OC)C(c1ccc([N+](=O)[O-])cc1)=NN(C)C(=O)C2`, for which the Rm in data set [1] was found to be 0.11.
`COc1cc2c(cc1OC)C(c1cccc([N+](=O)[O-])c1)=NNC(=O)C2`: the Rm in data set [1] is given as -0.135.
For `COc1cc2c(cc1OC)C(c1cccc(N)c1)=NNC(=O)C2`, the TD50 in data set [2] was 51.5 µmol/kg. Besides, the Rm in data set [1] is -0.542.
Take `COc1cc2c(cc1OC)C(c1ccccc1)=NNC(=O)C2`: in data set [3], the ED50 (commonly the midpoint of the dose-response relation) came to 33.9 µmol/kg. The Rm in data set [1] is on record as -0.244.
As for `COc1cc2c(cc1OC)C(c1ccc(N)cc1)=NNC(=O)C2`, the ED50 in data set [4] was 65.4 µmol/kg. Further, the Rm in data set [1] is reported as -0.63.
Regarding `COc1cc2c(cc1OC)C(c1ccccc1)=NN(C)C(=O)C2`, the TD50 in data set [2] is 154 µmol/kg. This compound also gave a Rm in [1] of -0.003.
As for `COc1cc2c(cc1OC)C(c1ccc(Cl)cc1)=NNC(=O)C2`, the TD50 in [2] worked out at 240 µmol/kg. The same compound gave a Rm in data set [1] of 0.012.
Compound `COc1cc2c(cc1OC)C(c1ccc(Br)cc1)=NN(C)C(=O)C2` gave a Rm in data set [1] of 0.263.
As to `COc1cc2c(cc1OC)C(c1ccccc1)=NN(C)C(=S)C2`, the values for the ED50 in data set [3] and in data set [5] were 30.6 µmol/kg and 24.7 µmol/kg, respectively. Further, the TD50 in data set [2] stood at 97.1 µmol/kg. Further, the selectivity ratio in data set [6] is 3.17. Further, in data set [1], the Rm stood at 0.282.
Taken in the same sequence, the figures for `COc1cc2c(cc1OC)C(c1ccc(Cl)cc1)=NN=C(S)C2` were 82.4 µmol/kg, 55 µmol/kg, 193 µmol/kg, 3.26 and 0.244.
Regarding `COc1cc2c(cc1OC)C(c1cccc(N)c1)=NN=C(S)C2`, the median effective dose (ED50) in [3] stood at 18.8 µmol/kg; in data set [5], 9.1 µmol/kg. Also, the TD50 in [2] was determined as 76.7 µmol/kg. In addition, the selectivity ratio in data set [6] was determined as 4.08. Further, the Rm in data set [1] is -0.259.
As for `COc1cc2c(cc1OC)C(c1ccc(N)cc1)=NN(C)C(=S)C2`, the ED50 in data set [3] turned out to be 29.8 µmol/kg; in [5], 20.3 µmol/kg. In [2], this compound registered a TD50 of 130 µmol/kg. For the same compound, the selectivity ratio in [6] is 4.35. In [1], this compound returned a Rm of -0.072.
`COc1cc2c(cc1OC)C(c1ccccc1)=NN=C(S)C2`: the 50% effective dose (ED50) in data set [7] came to 33.7 µmol/kg; in [8] it was 43.1 µmol/kg; in data set [3], 19.7 µmol/kg; in [4], 98 µmol/kg; in [9] it was 22.4 µmol/kg; in data set [10], 31.1 µmol/kg. For the same compound, the ED50 in [11] came out at 13.6 µmol/kg; in data set [12], 27.8 µmol/kg; in data set [13] it was 12.6 µmol/kg; in data set [14] it was 19.3 µmol/kg; in [5], 15 µmol/kg; in [15], 69.1 µmol/kg. Besides, the selectivity ratio in data set [6] was found to be 5.02. The Rm in data set [1] is 0.014. Besides, in data set [16], the TD50 amounted to 98.9 µmol/kg.
In the case of `COc1cc2c(cc1OC)C(c1ccc(Br)cc1)=NN=C(S)C2`, the ED50 in [3] stood at 52.1 µmol/kg; in data set [5], 33.3 µmol/kg. In data set [2], this compound registered a TD50 of 73 µmol/kg. In data set [6], the selectivity ratio worked out at 1.4. Also, the Rm in data set [1] was 0.269.
Consider `COc1cc2c(cc1OC)C(c1ccc(Br)cc1)=NN(C)C(=S)C2`, for which the ED50 was determined as 105 µmol/kg in data set [3] and 60.4 µmol/kg in data set [5]. The compound further displayed a Rm in data set [1] of 0.575.
With `COc1cc2c(cc1OC)C(c1ccc(N)cc1)=NN=C(S)C2`, the ED50 was 7.75 µmol/kg in data set [17]; 15.4 µmol/kg in data set [7]; 17.1 µmol/kg in data set [8]; 6.3 µmol/kg in data set [3]; 46.1 µmol/kg in [4]; 6.9 µmol/kg in data set [9]. Besides, the 50% effective dose (ED50) in data set [10] was determined as 11.9 µmol/kg; in data set [11] it was 3.24 µmol/kg; in [13] it was 3.22 µmol/kg; in [14], 7.1 µmol/kg; in [5], 3.3 µmol/kg; in data set [15] it was 38.5 µmol/kg. In addition, the selectivity ratio in [6] was 6.76. For the same compound, the Rm in data set [1] is -0.308. The compound also showed a TD50 in [16] of 42.6 µmol/kg.
Turning to `COc1cc2c(cc1OC)C(c1ccc([N+](=O)[O-])cc1)=NN(C)C(=S)C2`, the ED50 in [3] was 103 µmol/kg; in [5], 81.5 µmol/kg. Further, the Rm in data set [1] worked out at 0.333.
In the case of `COc1cc2c(cc1OC)C(c1ccc([N+](=O)[O-])cc1)=NN=C(S)C2`, the ED50 in data set [3] is 93.4 µmol/kg; in data set [5], 69.8 µmol/kg. For the same compound, in data set [2], the TD50 was over 150 µmol/kg. The Rm in data set [1] came out at 0.122.
Regarding `CC1=NN=C(c2ccc(N)cc2)c2cc3c(cc2C1)OCO3` [GYKI-52466], in data set [1], the Rm is on record as -0.308.
